Assay outcomes deposited in PubChem BioAssay by several laboratories.
IDE cell activ – boosts human insulin-degrading enzyme activity in HEK cells | FAbeta-B cleavage, fluorescence polarization; 0% vehicle, 100% cell-free pure enzyme wells | activation, % at 5.96 µM | 340,000 tested, 0.073% active | P14735;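 active means activation above the mean of all tested compounds plus 3 SD, set per screening campaign, cut at about 17% in these data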
PHOSPHO1 block – PHOSPHO1 (human) inhibition | Q8TCT1 | recombinant PHOSPHO1, absorbance phosphatase assay | inhibition, % at 13.3 µM | 290,000 tested, 1.1% active | AID 1565; in the data active means inhibition above about 60%
UBC13 inh – human UBC13 polyubiquitination inhibition | P61088 | UBC13 polyubiquitin chain formation, TR-FRET | inhibition, % at 20 µM | 330,000 tested, 0.47% active | AID 485273; in the data active means inhibition above about 45%, passing the limit was not always enough
Target sequence (P61088 whole entry, looked up): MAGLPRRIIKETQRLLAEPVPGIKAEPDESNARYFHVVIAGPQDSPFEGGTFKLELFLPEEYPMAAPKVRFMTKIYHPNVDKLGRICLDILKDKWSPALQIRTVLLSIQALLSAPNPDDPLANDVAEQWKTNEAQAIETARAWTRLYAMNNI
procasp3 activ – activators of human procaspase-3; P42574; recombinant procaspase-3 D3A, Ac-DEVD-pNA absorbance 405 nm; activation, % at 8.5 µM; 330,000 tested, 0.11% active; AID 463141;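 active means activation above the mean of all tested compounds plus 3 SD, cut at about 21% in these data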;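 further: 0% = DMSO alone and 100% = DMSO wells spiked with extra 5 µM PC-3 D3A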
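Assay system: Autoprocessing-dead procaspase-3 D3A mutant enzyme; also added: Ac-DEVD-pNA; doses: one concentration, 8.5 µM nominal, 0.8% DMSO; times: 1 h compound preincubation, 2 h substrate hydrolysis at 25 °C; technique: 405 nm absorbance of p-nitroaniline, reads at 0 and 120 min; measure: % activation between DMSO and enzyme-spiked controls; repeats: single replicate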
IDE cell inh – inhibits human insulin-degrading enzyme in HEK cells; P14735; FAbetaB cleavage, fluorescence polarization; inhibition, % at 5.59 µM; 320,000 tested, 0.41% active;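 active means percent inhibition above the average of all tested compounds plus 3 SD, set per screening campaign, cut at about 16% in these data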;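 further: IDE supplied by intact live HEK cells; FP after avidin binding of uncleaved biotin substrate so inhibition keeps polarization high; 0% = DMSO wells and 100% = 60 µM reference IDE inhibitor Ii1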
proCasp7 act – counter-screen for procaspase-3 activators: activators of human procaspase-7 | activation, % at 8.5 µM | recombinant procaspase-7, Ac-DEVD-pNA absorbance 405 nm; D23A/D198A/D206A triple mutant, cannot self-cleave; scale: DMSO 0, 5 µM enzyme 100 | P55210 | AID 463210 | 330,000 tested, 0.093% active;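 active means percent activation above the screen-wide mean plus 3 SD, cut at about 25% in these data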
Target sequence (P55210 whole entry D23A/D198A/D206A): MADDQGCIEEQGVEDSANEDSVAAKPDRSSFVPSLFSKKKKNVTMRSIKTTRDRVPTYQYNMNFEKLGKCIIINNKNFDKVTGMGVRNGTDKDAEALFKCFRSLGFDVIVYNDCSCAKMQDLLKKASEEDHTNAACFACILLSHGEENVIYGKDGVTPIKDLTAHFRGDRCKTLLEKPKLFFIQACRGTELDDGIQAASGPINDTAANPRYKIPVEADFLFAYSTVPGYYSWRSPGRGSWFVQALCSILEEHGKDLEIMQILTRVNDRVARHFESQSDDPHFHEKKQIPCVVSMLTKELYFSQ
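Assay system: Uncleavable procaspase-7 mutant enzyme; Input: 2 µM procaspase-7 mutant as dispensed; Also added: DEVD-pNA substrate; Medium: Zinc-free HEPES pH 7.4 with 300 mM NaCl, 0.01% Triton X-100; Timing: 1 h compound preincubation, 2 h substrate cleavage, 25 °C; Measured by: Epi-absorbance of released pNA at 405 nm, two timepoints.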
Starred values were filed as active, the others as inactive; u = inconclusive; x = no result shown. Only some compounds are listed: those with a hit (about 1.9% of all), similar ones and a draw of the others.

SMILES	IDE cell activ	PHOSPHO1 block	UBC13 inh	procasp3 activ	IDE cell inh	proCasp7 act
CCN=C1S/C(=C\c2ccc(O)c(OCC)c2)C(=O)N1CC	-9	8	-21	-15	5	-19
O=C1CCCC2=C1C(c1ccc(Br)cc1)c1c([nH]c(=S)[nH]c1=O)N2 (stereo unspecified)	-16	38	37	-11	12	-1
CCOc1ccc(CCNC(=O)c2cc([N+](=O)[O-])ccc2N2CCOCC2)cc1OCC	5	63*	-10	2	-2	-1
CN1CCN(C(=O)CCN2C(=O)/C(=C\c3ccc(Cl)cc3Cl)SC2=S)CC1	2	84*	-6	-15	2	-10
COc1ccc(CNC(=O)C2CCN(S(=O)(=O)c3cccc(C(F)(F)F)c3)CC2)cc1	1	x	-5	x	x	x
O=C(CCc1ccccc1)NNC(=S)NC(=O)c1ccc(Cl)cc1	x	95*	-40	-3	4	-12
CN(C(=O)CN1C(=O)/C(=C/c2ccccc2F)SC1=S)C1CCS(=O)(=O)C1 (stereo unspecified)	1	14	-8	-3	8	-2
COc1ccccc1Nc1ncc(-c2cccs2)s1	3	82*	-11	-3	-6	-10
CCOCCCNC(=O)c1cc(-c2cccnc2)nc2ccc(S(=O)(=O)N3CCC(C)CC3)cc12	6	75*	2	3	0	4
O=C(Cn1nnc(-c2cccs2)n1)NCc1ccccc1	4	23	8	0	3	-3
O=C(C=C(C(=O)c1ccccc1)c1ccccc1)c1ccccc1	3	x	x	x	x	x
O=C(C[n+]1cccc(CNC(=O)c2ccc(OC(F)F)cc2)c1)c1ccccc1	4	61*	-8	2	-2	-4
CN(C(=O)C(C)(C)C)C1c2c(ccc3ccccc23)OCC1CO (stereo unspecified)	-4	x	x	x	x	x
O=C(c1ccco1)N1CCN(Cc2nc(Cc3ccccc3)no2)CC1	0	60*	0	-2	-1	1
Cc1ccc(C2C3=C(CCCC3=O)Nc3[nH]c(=S)[nH]c(=O)c32)cc1 (stereo unspecified)	-9	102*	12	-7	-2	-8
CN(C)S(=O)(=O)c1cccc(COC(=O)c2ccc(Cl)cc2O)c1	3	19	0	-6	5	3
CSc1nc(SCCO)c2sc3nc(-c4ccco4)c4c(c3c2n1)CC(C)(C)OC4	-1	76*	x	x	x	x
COC(=O)Cn1ncn2c(cc3oc(C)cc32)c1=O	3	66*	-12	-5	5	6
O=C(CCCOc1ccc(Br)cc1)Nc1ccc(S(=O)(=O)N2CCOCC2)cc1	-10	x	7	-5	12	-3
CN1CCN(c2oc(-c3ccccc3)nc2S(=O)(=O)c2ccc(Br)cc2)CC1	3	61*	7	4	5	1
Oc1ccc2ccccc2c1/C=N/c1nc2c(s1)CCCC2	3	76*	-16	-9	3	-6
CC(=O)c1ccccc1OCCCCN1CCCCC1	6	55	0	9	5	-8
S=c1[nH]nc(-c2cc(-c3ccco3)[nH]n2)n1-c1ccccc1Cl	0	86*	-8	-9	0	-26
O=C(O)COc1ccccc1C(Nc1cccnc1)c1cc(Cl)c2cccnc2c1O (stereo unspecified)	x	84*	-20	x	x	x
COC(=O)Nc1sc2c(c1C(=O)NC1CC1)CCCCCC2	7	88*	3	-3	-3	-2
SMILES	IDE cell activ	PHOSPHO1 block	UBC13 inh	procasp3 activ	IDE cell inh	proCasp7 act
Cc1ccc(NCc2nnc(SCC(=O)O)n2-c2ccc(C)cc2)cc1	3	67*	0	-1	1	4
Cc1nc(SCC(=O)Nc2ccccc2)c2oc3ccccc3c2n1	1	23	-5	6	-1	5
C/C=C(\C)C(=O)NCCN1C2=NC[C@H](Cc3ccccc3)N2C[C@H]1Cc1ccc(O)cc1	-2	18	18	-7	1	-4
COc1ccccc1CNC(=O)COC(=O)c1cccc(S(=O)(=O)N2CCOCC2)c1	3	x	-4	-7	-4	9
C=CCc1cccc2cc(C(=O)Nc3ccc(F)cc3)c(=O)oc12	-5	-32	-10	8	-3	4
CC(=O)c1ccc2c3c(cccc13)C(=O)N(c1c(C)nn(C)c1C)C2=O	-1	42	-12	-4	4	8
O=C1N=c2ccccc2=C1c1sc(=S)n(NC(=O)c2ccccc2)c1O	-8	-2	-46	-24	0	-26
CC(C)(C)C(=O)/C=c1\[nH]c(=O)/c(=C\c2ccc(F)cc2)s1	-2	19	-11	-12	-3	-13
CCn1c(SCC(=O)N2CCOCC2)nnc1C(C)NC(=O)c1ccccc1 (stereo unspecified)	2	63*	-3	3	3	-2
Nn1c(SCC(=O)Nc2cccc(Br)c2)nnc1C1CC1	-1	x	-5	-5	3	0
Cn1c(=O)c(C(=O)Nc2ncccc2O)c(O)c2ccccc21	2	82*	-11	-2	-7	-4
COc1ccc(SC[C@H](Cc2ccccc2)N2CC[C@@H](C)CCC2=O)cc1	-1	x	8	-4	2	0
Nc1c(C(=O)N2CCCCC2)sc(=S)n1-c1ccccc1	-4	86*	9	-2	2	-12
COc1ccc(NC(=O)CN(c2ccc(C)cc2)S(=O)(=O)c2c(C)nn(C)c2C)cc1	6	51	0	0	-1	8
O=C(CNc1cccc(S(=O)(=O)N2CCCC2)c1)Nc1cccc(C(F)(F)F)c1	-2	x	18	-11	1	-5
CC(=O)OCCn1c(C)[n+](CCOC(C)=O)c2cc(Cl)c(Cl)cc21	-2	6	4	-2	0	12
CCOc1ccccc1C1C(C#N)=C(N)SC(N)=C1C#N	-7	70*	u	-28	3	-28
C#CCOCCOCCOCCNc1nc(N2CCN(C(=O)CCCCCCCCCCNC(=O)[C@@H](CCSC)n3cc(CCO)nn3)CC2)nc(N2CCN(C(=O)CCCCCCCCCCNC(=O)[C@H]([C@@H](C)CC)n3cc(CCCCCN)nn3)CC2)n1	x	x	116*	-9	-7	-3
Cc1ccc(S(=O)(=O)C(C#N)c2nc3ccccc3nc2N2CCCCC2)cc1 (stereo unspecified)	x	93*	x	x	x	x
O=C(NNC(=O)c1cc2ccccc2[nH]1)OCc1ccccc1	-2	x	14	-1	3	-5
CCn1c(CN2CCOCC2)nnc1SCC(=O)Nc1ccc(C(C)=O)cc1	-21	48	2	-14	12	-3
